# Bioassay records as filed in PubChem BioAssay.
# D1 mod: D1 dopamine receptor (human) allosteric modulation; P21728; HEK293 D1, CRE-luciferase, dopamine EC30 potentiation; actives deviate in either direction; B-score at 10 µM; hit rate 5.9% among 58,000; AID 641;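 active = luminescence count or its row- and column-corrected plate score outside the 99.7% band of the plate's sample wells, on either side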
# DAT uptake mod: human DAT dopamine uptake with cocaine, either direction; LLC-PK1 hDAT cells, [14C]-dopamine uptake with cocaine IC80; actives deviate in either direction; B-score at 10 µM; hit rate 1.3% among 110,000; Q01959; AID 449768;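 active = Z score or B-score, a plate-position-corrected score, falls beyond the plate's 99.7% confidence bounds, in either direction; inactive = both scores lie inside the 99.7% bounds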;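 note: scored against the spread of the other compound wells on the same plate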
# Target sequence (Q01959 whole entry, looked up): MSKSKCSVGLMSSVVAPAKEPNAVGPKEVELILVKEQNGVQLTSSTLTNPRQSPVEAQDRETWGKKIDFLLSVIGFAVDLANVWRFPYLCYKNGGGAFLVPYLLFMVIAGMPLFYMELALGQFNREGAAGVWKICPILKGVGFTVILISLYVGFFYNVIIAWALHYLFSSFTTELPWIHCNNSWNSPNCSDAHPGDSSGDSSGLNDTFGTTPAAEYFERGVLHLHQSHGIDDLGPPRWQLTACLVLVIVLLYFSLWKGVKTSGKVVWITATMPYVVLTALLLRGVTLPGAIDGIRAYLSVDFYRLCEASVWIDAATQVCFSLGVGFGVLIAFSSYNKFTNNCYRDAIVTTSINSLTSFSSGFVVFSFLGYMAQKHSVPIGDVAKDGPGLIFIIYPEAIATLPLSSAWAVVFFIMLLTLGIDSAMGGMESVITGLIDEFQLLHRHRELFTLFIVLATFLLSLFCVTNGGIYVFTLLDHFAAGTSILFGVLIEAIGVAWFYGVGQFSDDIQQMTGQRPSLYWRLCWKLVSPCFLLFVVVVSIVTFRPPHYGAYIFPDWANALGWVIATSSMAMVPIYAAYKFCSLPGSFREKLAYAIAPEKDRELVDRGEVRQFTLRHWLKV
# M1 antag: blocks the rat M1 muscarinic receptor response to acetylcholine. P08482. CHO-M1 cells, Fluo-4 calcium, ACh EC80 antagonist mode; hits give low values. B-score at 10 µM. hit rate 3.4% among 64,000. AID 628;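 active = calcium fluorescence response, raw or row-and-column corrected B-score, differing from the plate sample mean either way at a set confidence level, mostly lower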
# HEK293 NFkB inh: inhibitors of the PMA/ionomycin-induced NF-kB reporter in HEK293 cells | HEK-293 NF-kB luciferase reporter, luminescence | inhibition, % at 3 µM | hit rate 0.21% among 62,000;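 active = inhibition above the mean of all tested compounds plus 3 SD, cut at about 40% in these data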;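 note: 0% = stimulated DMSO wells and 100% = 10 µM reference inhibitor 5653914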
#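 Reagent: PMA plus ionomycin mix as NF-kB-activating stimulus. Assay system: NF-kB luciferase reporter HEK-293 cells. Technique: luminescence from luciferase substrate reagent. Incubation: 1 h compound pre-incubation, 16 h PMA/ionomycin at 37 °C. Benchmarks: DMSO only as uninhibited control, 10 µM reference inhibitor as full inhibition. Repeats: tested once.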
# Jurkat viability: cytotoxicity toward Jurkat cells; Jurkat E6.1 viability, ATP luminescence, 48 h; inhibition, % at 4 µM; hit rate 1.2% among 56,000;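 active = inhibition above the mean inhibition of all tested compounds plus 3 SD, cut at about 28% in these data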
# M1 ag: activates the M1 muscarinic receptor; CHO-M1 cells, Fluo-4 calcium fluorescence, agonist mode; hits give high values; B-score at 10 µM; hit rate 3% among 64,000; AID 626;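 active = fluorescence rise, raw or as B-score row- and column-corrected plate score, outside the 99.7% band of its plate's samples, either direction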
# Numbers without * were called inactive; / = not tested or not shown. Sampled rows, rich in hits. Any-hit rate of the full collection: about 7.6%.
SMILES,D1 mod,DAT uptake mod,M1 antag,HEK293 NFkB inh,Jurkat viability,M1 ag
Cc1cc(C)c2c(n1)nn1c(NCCCN3CCOCC3)cc(C)nc21,-0.601,/,0.0724,4.7,0.8,0.61
COc1ccc(C(=O)N2CCCC2)cc1S(=O)(=O)N1CCOCC1,0.368,-0.279,0.424,12.8,-3.5,0.844
CCCn1nnc(NC(=O)COc2cc(C)ccc2C(C)C)n1,-0.00119,-8.89*,-0.116,2.3,11.5,-0.705
CN(C)/C=C(\C#N)C(=O)Nc1ccc(F)cc1,/,-2.24*,/,/,/,/
Cc1ccccc1Nc1nc(-c2sc(NC(=O)c3cccc(Cl)c3)nc2C)cs1,/,1.72*,/,/,/,/
CC(=O)c1ccc(OCC(O)CN2CCC(C)CC2)cc1 (stereo not drawn),-0.581,-0.381,0.0218,7.5,-2.9,0.866
CN(C)c1ccc(/C=N/n2ncc3ccccc32)cc1,-3.44*,0.917,0.0131,-29.7,/,-0.0378
COC(=O)c1ccccc1NC(NC(=O)c1ccco1)C(=O)c1ccccc1 (stereo not drawn),/,0.0106,0.0631,7.8,-4.0,-0.14
COc1cc(C(=O)N(Cc2ccc(F)cc2)C2CCS(=O)(=O)C2)cc(OC)c1OC (stereo not drawn),/,0.00183,/,/,/,/
Cc1ccc(-c2nnn(Cc3nc(N)nc(N4CCOCC4)n3)n2)cc1,1.7,-0.0202,/,18.3,-8.8,/
CC(Cc1ccccc1)C(=O)NCCO (stereo not drawn),/,-0.855,/,/,/,/
Cc1cccc(NC(=O)C23CCC(C)(C2Br)C3(C)C)c1 (stereo not drawn),/,-8.54*,/,/,/,/
Cc1ccc(C2C3CN(C(C)C)CC=C3C(C#N)=C(N)C2(C#N)C#N)cc1 (stereo not drawn),-3.14*,/,2.24*,/,/,54.7*
CCOC(=O)CSc1nnc(Cc2ccccc2)n1-c1ccc(C)cc1,/,0.134,/,/,/,/
CN(C)CCOc1ccccc1C(C)(C)C,/,-0.9,/,/,/,/
CC(Oc1ccccc1Cl)C(=O)N(Cc1ccco1)C1CCS(=O)(=O)C1 (stereo not drawn),-0.292,-1.28,0.824,3.8,1.3,1.2
CC(CCc1ccco1)NC(=O)c1cc2c(-c3ccccc3F)nn(C)c2s1 (stereo not drawn),0.246,2.93*,-0.176,-6.5,-1.1,-0.661
Cn1cc(/C=N/n2cnc3scc(-c4ccc(Cl)cc4)c3c2=O)c2ccccc21,0.864,-0.895,0.026,39.9*,95.5*,-0.0864
CCOC(=O)Cn1c(S(=O)(=O)Cc2ccccc2)nc2ccccc21,0.318,0.34,-0.481,-2.3,-5.2,-0.556
Cc1cc(NC(=O)c2ccc3c(c2)OCCO3)no1,-6.39*,-0.362,0.7,19.2,-1.4,-0.607
O=C(c1ccc(F)cc1)N1CCC(N2CCOCC2)CC1,/,-0.16,/,/,/,/
COc1ccccc1N1CCN(C(c2ccc(C)cc2)c2nnnn2C(C)C)CC1 (stereo not drawn),-1.38,3.07*,1.45,6.4,9.3,0.73
O=C(Cn1cnc2sc(-c3ccccc3)cc2c1=O)NCc1ccco1,/,-0.921,0.11,7.1,42.5*,0.69
CCn1c(SCC(=O)Nc2ccc3c(c2)OCCO3)nnc1-c1c[nH]c2ccccc12,/,0.061,/,/,/,/
O=C1N(CN2CCC3(CC2)OCCO3)c2ccccc2C12OCCCO2,-0.841,-0.848,-0.561,12.6,-6.7,-0.0529
SMILES,D1 mod,DAT uptake mod,M1 antag,HEK293 NFkB inh,Jurkat viability,M1 ag
CC(C)c1ccc(O)c(NC(=O)c2ncn[nH]2)c1,0.102,2.38,2.26*,3.6,0.9,0.204
CCCS(=O)(=O)c1nnnn1-c1cccc(OC)c1,-2.22,-0.508,0.258,33.8,101.3*,0.107
CNc1nc2c3ccccc3n(C(C)=O)c2s1,/,-0.783,/,/,/,/
CC/C(=C\C(=O)c1ccncc1)Nc1ccc(O)cc1,0.222,3.01*,0.53,13.3,4.6,-2.43
CC(NC(=O)CN1CCC(C(N)=O)CC1)c1ccccc1 (stereo not drawn),-0.00296,-8.07*,-0.0611,4.6,5.1,0.285
COc1ccc(C(=O)OCCN2C(=O)c3ccccc3C2=O)cc1OC,5.69*,/,0.992,/,/,0.437
O/N=C1/CC/C(=N\O)c2nn(-c3ccccc3)nc21,0.507,-8.05*,-1.02,9.6,3.2,-0.84
CSc1nc(NC(C)C)nc(N2CCOCC2)n1,17.6*,-0.0856,0.114,13.9,-1.3,0.0161
O=C(COc1ncnc2ccc(Br)cc12)NCc1ccc2c(c1)OCO2,/,-8.86*,/,/,/,/
N#Cc1c(NC(=O)CSc2ncn[nH]2)sc2c1CCCCC2,-4.57*,0.302,-0.659,54.0*,18.7,-0.196
CCOC(=O)C1=C(C)NC(=O)NC1c1cccc(OC)c1OCc1ccccc1Cl (stereo not drawn),/,0.31,/,/,/,/
CNC(=O)c1ccsc1NC(=O)c1ccccc1,17*,1.21,-1.26,5.6,-7.3,0.353
COc1cc(NC(=O)C2CCN(S(=O)(=O)c3ccc(Cl)cc3)CC2)ccc1-n1cnnn1,0.195,-0.799,-0.00675,10.3,2.6,0.454
O=C(c1cccs1)N1CCN(c2ccc(F)cc2)CC1,/,0.317,/,/,/,/
CCOC(=O)CSC1=C(C#N)C(c2ccc(C)s2)CC(=O)N1 (stereo not drawn),0.775,0.272,0.316,23.4,86.3*,-0.161
CCN1CCN(C(=O)c2cnn3c(C(F)F)cc(-c4ccc(C)cc4)nc23)CC1,/,-0.0137,0.0146,9.3,/,1.72
CCOC(=O)C(C)n1cnc2c(cnn2-c2ccc(Cl)cc2)c1=O (stereo not drawn),/,-0.757,-0.41,-16.3,-6.1,4.17
Cc1ccc(-c2csc3nnc(SCC(=O)N4CCN(Cc5ccccc5)CC4)n23)cc1,0.143,-0.0507,-0.116,-2.1,3.5,1.76
Cc1ccc(-c2nnc3n2N=C(c2ccc(Br)cc2)CS3)cc1,-0.153,-0.0499,-0.784,3.9,-2.9,-0.668
NC(=O)NC(Cc1ccccc1)c1ccccc1 (stereo not drawn),/,-0.0795,-0.243,13.2,-2.3,2.26*
O=c1c2ccccc2cnn1-c1nc2ccccc2s1,-4.46*,/,0.603,77.0*,2.5,-0.805
CCOc1ccc(-n2cc(C(=O)N3CCCCCC3)c3cc(OC)c(OC)cc3c2=O)cc1,-1.18,2.86*,0.245,17.8,-1.0,0.0131
CN(C)S(=O)(=O)c1cccc(C(=O)N2CCc3ccccc32)c1,/,-0.0503,1.27*,11.4,7.5,0.00208
CC1=CC(C)(C)N2C(=O)C3(C(C#N)=C(N)OC4=C3C(=O)CCC4)c3c(C)c(C)cc1c32 (stereo not drawn),-1.04,-0.401,0.0323,20.2,9.0,-0.42
CCN1CCN(c2ncc(C(=O)N3CCN(c4ccccc4OC)CC3)c3ccccc23)CC1,-0.77,/,-10.1*,26.1,-4.3,-1.02
CCc1cc2c(=O)c(Oc3ccccc3)c(C)oc2cc1O,-0.986,-2.48*,-0.921,11.0,6.1,0.382
C=CCn1c2ccccc2c2nnc(SCC(=O)Nc3c(C)n(C)n(-c4ccccc4)c3=O)nc21,/,2.97*,/,/,/,/
Cc1cc(C)c2c(n1)nn1c(NCCCn3ccnc3)cc(C)nc21,0.923,/,-3.26*,7.2,-6.8,0.257
N#Cc1c(NC(=O)CSc2nc(N)cc(=O)[nH]2)sc2c1CCCCCC2,-0.558,-0.633,-0.122,11.0,55.7*,-0.00357
